Test [1] addresses T1, Serine/threonine-protein kinase ULK1 (Homo sapiens) (UniProt O75385).
T1 sequence (whole entry): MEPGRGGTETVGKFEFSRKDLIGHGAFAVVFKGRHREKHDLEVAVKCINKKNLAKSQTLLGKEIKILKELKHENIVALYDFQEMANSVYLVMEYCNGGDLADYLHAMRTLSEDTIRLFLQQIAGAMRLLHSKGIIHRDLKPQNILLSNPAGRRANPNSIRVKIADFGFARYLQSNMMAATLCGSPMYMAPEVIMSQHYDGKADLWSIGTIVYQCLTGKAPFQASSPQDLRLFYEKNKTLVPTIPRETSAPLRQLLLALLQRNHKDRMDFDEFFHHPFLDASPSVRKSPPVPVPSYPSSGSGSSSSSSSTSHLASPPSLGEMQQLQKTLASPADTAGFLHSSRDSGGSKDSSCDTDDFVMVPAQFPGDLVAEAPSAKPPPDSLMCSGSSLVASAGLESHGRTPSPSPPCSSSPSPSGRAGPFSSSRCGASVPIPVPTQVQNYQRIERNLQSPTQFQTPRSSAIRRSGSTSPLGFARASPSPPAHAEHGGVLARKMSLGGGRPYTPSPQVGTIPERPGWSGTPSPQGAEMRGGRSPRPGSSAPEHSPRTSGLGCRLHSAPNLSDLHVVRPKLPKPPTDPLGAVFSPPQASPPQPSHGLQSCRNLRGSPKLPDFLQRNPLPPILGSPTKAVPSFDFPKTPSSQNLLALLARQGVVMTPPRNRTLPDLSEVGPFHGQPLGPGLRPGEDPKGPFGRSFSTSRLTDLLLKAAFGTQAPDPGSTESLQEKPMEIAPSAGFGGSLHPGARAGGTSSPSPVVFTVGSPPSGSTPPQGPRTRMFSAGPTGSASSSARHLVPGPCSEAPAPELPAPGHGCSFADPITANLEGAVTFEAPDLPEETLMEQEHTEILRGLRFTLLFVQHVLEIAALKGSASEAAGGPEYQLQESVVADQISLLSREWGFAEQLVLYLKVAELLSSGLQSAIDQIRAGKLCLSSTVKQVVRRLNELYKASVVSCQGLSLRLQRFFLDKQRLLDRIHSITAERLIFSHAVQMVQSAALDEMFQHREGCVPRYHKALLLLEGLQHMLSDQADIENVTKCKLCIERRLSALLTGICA
Kind of test: Induction of human recombinant N-terminal GST tagged-ULK1 (1 to 649 residues) kinase activity expressed in baculovirus infected insect Sf9 cells at 100 nM using MBP as substrate after 60 mins by ADP-glo assay relative to (R)-2-(3-(3,5-Bis(trifluoromethyl)phenyl)thioureido)-N-(2,4-difluorophenyl)-2-phenylacetamide. A digest of the protocol: (§1)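 Recombinant human ULK1 (10 ng) with MBP (0.1 µg/µl)/10 µM ATP and compound at 100 nM in 40 mM Tris pH 7.5, 20 mM MgCl2, 50 µM DTT, 0.1 mg/ml BSA. Incubated 60 min at room temperature; ADP-Glo luminescence read. Three independent experiments, mean ± SEM.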
(In ADP-Glo the light output rises with the ADP produced.)

Test [2] addresses T2, Serine/threonine-protein kinase ULK1 (Homo sapiens, UniProt O75385).
T2 sequence (O75385 whole entry): T1 sequence (whole entry)
Kind of test: Induction of human recombinant N-terminal GST tagged-ULK1 (1 to 649 residues) kinase activity expressed in baculovirus infected insect Sf9 cells using MBP as substrate after 60 mins by ADP-glo assay. The gist of the method: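 ULK1 (10 ng) incubated with MBP (0.1 µg/µl)/10 µM ATP and a compound concentration series in Tris pH 7.5/MgCl2/DTT/BSA buffer for 60 min at room temperature. ADP-Glo luminescence read. EC50 derived from the curve; Emax normalized to maximal response of the reference activator.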

Test [3] addresses T1, Serine/threonine-protein kinase ULK1 (Homo sapiens). Kind of test: Induction of human recombinant N-terminal GST tagged-ULK1 (1 to 649 residues) kinase activity expressed in baculovirus infected insect Sf9 cells at 100 nM using MBP as substrate after 60 mins by ADP-glo assay relative to control. The gist of the method: as §1
The target is the same in test [4]. Briefly: Induction of ULK1-mediated autophagy in human SH-SY5Y cells at 1 uM after 6 hrs by MDC-staining based flow cytometric analysis relative to control. The test is classed as cell-based. The gist of the method: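 Autophagy scored as percentage of MDC-positive SH-SY5Y cells by flow cytometry after 1 µM compound; mean ± SEM.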

Usually EC50 stands for the midpoint of the concentration-response curve. Regarding `Clc1ccc(CO[C@@H](Cn2ccnc2)c2ccc(Cl)cc2Cl)cc1`, the fold change (FC) in test [1] worked out at 0.324. The concentration for a half-maximal effect (EC50) in test [2] came out at 263 nM.

On to `Cc1ccccc1NC(=O)[C@H](NCCc1ccc(F)cc1)c1ccccc1`, for which the Activity in test [3] worked out at 164%; in test [4] it was 24.5%.

On to `Cc1ccccc1NC(=O)[C@H](NCCc1ccc(Cl)c(Cl)c1)c1ccccc1`, for which the figures for the Activity in test [3] and in test [4] were 153% and 20.3%, respectively.

On to `COc1ccc(N2CCN(CC(OC(=O)c3cccc(C)c3)c3ccccc3)CC2)cc1` (stereo not drawn), for which the Activity was determined as 141% in test [3] and 8.56% in test [4].

For `Cc1cccc(C)c1NC(=O)N[C@@H](C(=O)Nc1cc(F)ccc1F)c1ccccc1`, the figures for the Activity in test [3] and in test [4] were 147% and 24.9%, respectively.

Turning to `COc1ccc(N2CCN(CC(OC(=O)c3ccc(F)cc3)c3ccccc3)CC2)cc1` (stereo not drawn), the figures for the Activity in test [3] and in test [4] were 168% and 11.1%, respectively.

With `COc1ccc(N2CCN(CC(OC(=O)c3cccc(Cl)c3)c3ccccc3)CC2)cc1` (stereo not drawn), the Activity in test [3] amounted to 163%; in test [4], 13.4%.

Regarding `O=C(Nc1ccc(F)cc1F)[C@H](NCCc1ccc(F)cc1)c1ccccc1`, the Activity in test [3] was found to be 202%; in test [4] it was 30.1%. Also, the fold change (FC) in test [1] turned out to be 0.742. Also, in test [2], the EC50 was 40.8 nM.

Consider `COc1ccc(CCNC(=O)N[C@@H](C(=O)Nc2ccc(C(F)(F)F)cc2)c2ccccc2)cc1OC`, for which the Activity in test [3] turned out to be 163%; in test [4], 33.5%.

For `COc1ccc(C(=O)OC(CN2CCN(c3ccc(OC)cc3)CC2)c2ccccc2)cc1` (stereo not drawn), the Activity in test [3] turned out to be 155%; in test [4] it was 11.2%.

On to `O=C(Nc1ccccc1Cl)N[C@@H](C(=O)Nc1cccc(Br)c1)c1ccccc1`, for which the values for the Activity in test [3] and in test [4] were 161% and 26.3%, respectively.

For `COc1ccc(CCNC(=O)N[C@@H](C(=O)Nc2ccc(C)cc2)c2ccccc2)cc1OC`, the values for the Activity in test [3] and in test [4] were 148% and 24.3%, respectively.

Regarding `O=C(Nc1cccc2ccccc12)N[C@@H](C(=O)Nc1cc(F)ccc1F)c1ccccc1`, the Activity amounted to 151% in test [3] and 22.3% in test [4].

In the case of `C[C@@H](NC(=O)[C@H](NC(=O)Nc1ccc(C(F)(F)F)cc1)c1ccccc1)c1ccccc1`, the Activity came out at 209% in test [3] and 38.3% in test [4].

In the case of `O=C(Nc1ccccc1Cl)N[C@@H](C(=O)Nc1cc(F)ccc1F)c1ccccc1`, the Activity was determined as 144% in test [3] and 19.6% in test [4].

Take `COc1ccc(CCNC(=S)N[C@@H](C(=O)Nc2ccccc2)c2ccccc2)cc1OC`: the Activity in test [3] came to 170%; in test [4], 36.7%.

Regarding `COc1ccc(N2CCN(CC(OC(=O)c3ccc(-c4ccccc4)cc3)c3ccccc3)CC2)cc1` (stereo not drawn), the Activity in test [3] was 147%; in test [4], 9.2%.

Regarding `C[C@@H](NC(=O)[C@H](NC(=S)Nc1cc(C(F)(F)F)cc(C(F)(F)F)c1)c1ccccc1)c1ccccc1`, the Activity is 178% in test [3] and 32.9% in test [4].

On to `Cc1ccccc1NC(=O)[C@H](NC(=O)Nc1c(C)cccc1C)c1ccccc1`, for which the Activity in test [3] turned out to be 149%; in test [4], 24.2%.

For `Cc1ccc(NC(=O)N[C@@H](C(=O)N[C@H](C)c2ccccc2)c2ccccc2)cc1`, the Activity in test [3] turned out to be 148%; in test [4], 16.6%.

As to `CN(C)c1ccc(CCN[C@@H](C(=O)Nc2ccc(F)cc2F)c2ccccc2)cc1`, the Activity in test [3] is 149%; in test [4] it was 20.2%.

Consider `C[C@@H](NC(=O)[C@H](NC(=O)Nc1cccc(Cl)c1)c1ccccc1)c1ccccc1`, for which the values for the Activity in test [3] and in test [4] were 169% and 22.7%, respectively.

With `O=C(Nc1cccc(Cl)c1)N[C@@H](C(=O)Nc1cc(F)ccc1F)c1ccccc1`, the results for the Activity in test [3] and in test [4] were 159% and 24.7%, respectively.

Regarding `Cc1ccccc1NC(=O)[C@H](NC(=O)Nc1cccc(Cl)c1)c1ccccc1`, the values for the Activity in test [3] and in test [4] were 156% and 27.4%, respectively.

Consider `C[C@@H](NC(=O)[C@H](NC(=O)Nc1ccccc1Cl)c1ccccc1)c1ccccc1`, for which the Activity in test [3] worked out at 158%; in test [4], 19.3%.

As for `COc1ccc(N2CCN(CC(OC(=O)c3ccc(C)cc3)c3ccccc3)CC2)cc1` (stereo not drawn), the figures for the Activity in test [3] and in test [4] were 139% and 4.51%, respectively.

For the compound `CN1CCN(CC(OC(=O)c2ccc3c(c2)OCO3)c2ccccc2)CC1` (stereo not drawn), the Activity turned out to be 197% in test [3] and 14.7% in test [4]. Further, the fold change (FC) in test [1] worked out at 0.692. In addition, in test [2], the EC50 came to 54.8 nM.

As to `COc1ccc(CCN[C@@H](C(=O)Nc2ccccc2C)c2ccccc2)cc1OC`, the figures for the Activity in test [3] and in test [4] were 147% and 18.1%, respectively.

With `COc1cccc(CCN[C@@H](C(=O)Nc2ccc(F)cc2F)c2ccccc2)c1`, the values for the Activity in test [3] and in test [4] were 148% and 20.6%, respectively.

For `COc1ccc(NC(=O)N[C@@H](C(=O)Nc2cccc(Br)c2)c2ccccc2)cc1`, the Activity in test [3] was 157%; in test [4], 28.6%.

Consider `Cc1ccc(NC(=O)N[C@@H](C(=O)Nc2cc(F)ccc2F)c2ccccc2)cc1`, for which the Activity in test [3] was 153%; in test [4] it was 24%.

For `O=C(Nc1ccc(F)cc1F)[C@H](NCCc1ccc(Br)cc1)c1ccccc1`, the Activity turned out to be 171% in test [3] and 28.2% in test [4].

The record behind these values is ChEMBL document CHEMBL4196093, “Small-Molecule Activator of UNC-51-Like Kinase 1 (ULK1) That Induces Cytoprotective Autophagy for Parkinson's Disease Treatment” (J Med Chem, 2018).
